Test results as given in ChEMBL document CHEMBL4837227, “Discovery and development of 2-aminobenzimidazoles as potent antimalarials” (Eur J Med Chem, 2021).
Converted amounts (≈) assume the structure as drawn. The source made the active and inactive calls. The calls are words filed in the database; no cut-off is given here.

How the values were obtained:
[1] = tested on: Plasmodium falciparum; test: Antimalarial activity against Plasmodium falciparum 3D7 assessed as reduction in parasite growth measured after 72 hrs by Monash assay based fluorescence analysis; format: functional, organism-based; details: 3D7, 72 h
How it was run: (§1)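 Asynchronous P. falciparum cultures were grown continuously in complete RPMI with 25 mM HEPES, 0.5% Albumax II, 0.37 mM hypoxanthine and 2.0 g/l bicarbonate. They were exposed to serially diluted compound for 72 h. Controls were DMSO (0.01%) and a reference positive control. Fluorescence was read after 2 h in the dark at room temperature. IC50 is mean SEM from technical duplicate or triplicate, at least three biological replicates.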

[2] = tested on: Plasmodium falciparum 3D7; test: Binding affinity to Plasmodium falciparum 3D7 AMA1 (104 to 438 residues) expressed in Escherichia coli BL21(DE3) by surface plasmon resonance assay
[3] = tested on: Plasmodium falciparum; test: Antimalarial activity against synchronous ring stage of Plasmodium falciparum 3D7 assessed as parasite growth inhibition incubated for 72 hrs by Griffith assay based fluorescence analysis; format: functional, organism-based; details: 3D7, 72 h
How it was run: (§2)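 22-point dose-response, 3 per log, final 40 µM top, 0.4% DMSO. 72 h at 37 °C under 90% N2/5% CO2/5% O2. DAPI stain, confocal imaging. IC50 from 4-parameter fit normalised to in-plate puromycin and DMSO controls.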

[4] = tested on: Plasmodium falciparum; test: Antimalarial activity against synchronous ring stage of Plasmodium falciparum Dd2 assessed as parasite growth inhibition incubated for 72 hrs by Griffith assay based fluorescence analysis; format: functional, organism-based; details: Dd2, 72 h; how it was run: as §2
[5] = Selectivity index, ratio of IC50 for antimalarial activity against Plasmodium falciparum Dd2 to IC50 of antimalarial activity against Plasmodium falciparum 3D7; format: functional
[6] = tested on: Plasmodium falciparum; test: Antimalarial activity against artemisinin-resistant Plasmodium falciparum Cam3.II^C580Y expressing K13 mutant assessed as reduction in parasite growth measured after 72 hrs by Monash assay based fluorescence analysis; format: functional, organism-based
How it was run: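 Asynchronous culture, 72 h compound exposure. Compounds prepared at […] (twice the top concentration) in complete RPMI (25 mM HEPES, 0.5% Albumax II, 0.37 mM hypoxanthine, sodium bicarbonate), then serially diluted. Fluorescence read after 2 h room-temperature dark incubation. Negative control 0.01% DMSO. IC50 as mean SEM, n ≥ 3 biological replicates, each in technical duplicate or triplicate.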

[7] = tested on: Plasmodium falciparum; test: Antimalarial activity against artemisinin-sensitive Plasmodium falciparum Cam3.II^rev expressing wild type K13 assessed as reduction in parasite growth measured after 72 hrs by Monash assay based fluorescence analysis; format: functional, organism-based; how it was run: as §1
[8] = Selectivity index, ratio of IC50 for cytotoxicity against human HEK293 cells to antiplasmodial activity against Plasmodium falciparum 3D7; format: toxicity, cell-based; details: read-out: Ratio IC50
[9] = Kinetic solubility of the compound at pH 2 measured after 30 mins by nephelometry; format: physicochemical; details: buffer, read-out: Kinetic_solubility
How it was run: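 Compound in DMSO was spiked into 0.01 M HCl (pH ~2.0) at a final DMSO of 1%. After 30 min, nephelometry gave a solubility range.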

[10] = Metabolic stability in mouse liver microsomes assessed as half-life at 1 uM measured for 60 mins in presence of NADPH regenerating system by LC-MS analysis; format: ADME, Microsome
How it was run: (§3)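 Compound was incubated at 37 °C with liver microsomes at 0.4 mg/mL protein. The reaction was started with an NADPH-regenerating system and quenched at time points over 60 min with acetonitrile containing diazepam as internal standard. No-NADPH controls were quenched at 2, 30 and 60 min.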

[11] = Metabolic stability in human liver microsomes assessed as half-life at 1 uM measured for 60 mins in presence of NADPH regenerating system by LC-MS analysis; format: ADME, Microsome; how it was run: as §3
[12] = Metabolic stability in mouse liver microsomes assessed as intrinsic clearance at 1 uM measured per mg protein for 60 mins in presence of NADPH regenerating system by LC-MS analysis; format: ADME, Microsome; details: read-out: CLH; how it was run: as §3
[13] = Metabolic stability in human liver microsomes assessed as intrinsic clearance at 1 uM measured per mg protein after 60 mins in presence of NADPH regenerating system by LC-MS analysis; format: ADME, Microsome; details: read-out: CLH; how it was run: as §3
[14] = Kinetic solubility of the compound at pH 6.5 measured after 30 mins by nephelometry; details: buffer, read-out: Kinetic_solubility
[15] = tested on: HEK293; test: Cytotoxicity against human HEK293 cells assessed as reduction in cell viability at 50 uM measured after 24 hrs by MTT assay; details: hek293, 24 h

SMILES: Cc1cccc(O)c1-n1c(N)nc2ccccc21
- IC50 [1]: 135 nM

SMILES: Nc1nc2ccccc2n1-c1ccccc1CO
- IC50 [1]: > 500 nM
- Activity [2]: inactive

SMILES: Nc1nc2ccccc2n1-c1ccc(O)cc1
- IC50 [1]: > 500 nM
- Activity [2]: inactive

SMILES: Nc1nc2ccccc2n1-c1cccc(F)c1O
- IC50 [1]: > 500 nM

SMILES: CCNc1nc2ccccc2n1-c1ccccc1O
- IC50 [1]: > 500 nM

SMILES: Nc1nc2ccccc2n1-c1cccc2ccoc12
- IC50 [1]: > 500 nM

SMILES: COc1ccc(C[C@H](N)C(=O)N[C@H]2[C@@H](O)[C@H](n3cnc4c(N(C)C)ncnc43)O[C@@H]2CO)cc1 [PUROMYCIN]
- IC50 [3]: 149 nM
- IC50 [4]: 114 nM
- Ratio IC50 [5]: 0.8

SMILES: Nc1nc2ccccc2n1-c1ccc(F)cc1O
- IC50 [1]: 188 nM

SMILES: Nc1nccnc1-c1ccccc1O
- IC50 [1]: > 500 nM

SMILES: CCCCNc1nc2ccccc2n1-c1ccccc1O
- IC50 [1]: 278 nM

SMILES: N#Cc1ccc(-n2c(N)nc3ccccc32)cc1
- IC50 [1]: > 500 nM
- Activity [2]: inactive

SMILES: CCc1nc(N)nc(N)c1-c1ccc(Cl)cc1 [PYRIMETHAMINE]
- IC50 [3]: 4.7 nM
- IC50 [4]: > 40000 nM
- Ratio IC50 [5]: > 8000

SMILES: Cc1cccc(-n2c(N)nc3ccccc32)c1O
- IC50 [1]: 61 nM

SMILES: Oc1ccccc1-n1c(NC2CCCCC2)nc2ccccc21
- IC50 [1]: 333 nM

SMILES: CC(C)CNc1nc2ccccc2n1-c1ccccc1O
- IC50 [1]: 356 nM

SMILES: CCCNc1nc2ccccc2n1-c1ccccc1O
- IC50 [1]: > 500 nM

SMILES: Nc1ccccc1-n1c(N)nc2ccccc21
- IC50 [1]: > 500 nM
- Activity [2]: inactive

SMILES: Nc1nc2ccccc2n1-c1ccc(Cl)cc1O
- IC50 [1]: 164 nM

SMILES: Nc1nc2ccccc2n1-c1ccncc1O
- IC50 [1]: > 500 nM

SMILES: CC(C)Nc1nc2ccccc2n1-c1ccccc1O
- IC50 [1]: > 500 nM

SMILES: Nc1nc2ccccc2n1-c1cc(F)ccc1O
- IC50 [1]: 90 nM

SMILES: Oc1ccccc1-n1c(NCC2CC2)nc2ccccc21
- IC50 [1]: > 500 nM

SMILES: COc1ccccc1-n1c(N)nc2ccccc21
- IC50 [1]: > 500 nM
- Activity [2]: inactive

SMILES: Oc1ccccc1-n1c(NCC2CCCCC2)nc2ccccc21
- IC50 [1]: 224 nM

SMILES: COc1ccc(-n2c(N)nc3ccccc32)cc1
- IC50 [1]: > 500 nM
- Activity [2]: inactive

SMILES: Nc1nc2ccccc2n1-c1c(O)cccc1Cl
- IC50 [1]: > 500 nM

SMILES: COc1cccc(O)c1-n1c(N)nc2ccccc21
- IC50 [1]: 183 nM

SMILES: Cc1ccc(O)c(-n2c(N)nc3ccccc32)c1
- IC50 [1]: 56 nM

SMILES: Nc1nn(-c2ccccc2O)c2ccccc12
- IC50 [1]: > 500 nM

SMILES: Nc1ccc(-n2c(N)nc3ccccc32)cc1
- IC50 [1]: > 500 nM
- Activity [2]: inactive

SMILES: Nc1nc2ccccc2n1-c1cccc(O)c1
- IC50 [1]: > 500 nM
- Activity [2]: inactive

SMILES: Oc1ccccc1-n1c(NCc2ccccc2)nc2ccccc21
- IC50 [1]: > 500 nM

SMILES: Cc1cc(O)c(-n2c(N)nc3ccccc32)cc1C
- IC50 [1]: 6.4 nM
- IC50 [6]: 63 nM
- IC50 [7]: 47 nM
- selectivity ratio [8]: > 1000
- solubility kinetic at 0.5 h [9]: > 100 µg/mL
- half-life at 1 µM [10]: 23 min
- half-life at 1 µM [11]: 129 min
- microsomal CLint at 1 µM [12]: 76 µL/min/mg
- microsomal CLint at 1 µM [13]: 13 µL/min/mg
- solubility kinetic at 0.5 h [14]: 12.5 µg/mL (≈ 49.3 µM)
- Activity [15]: Non-Toxic

SMILES: Nc1nc2ccccc2n1-c1ccccc1F
- IC50 [1]: > 500 nM
- Activity [2]: inactive

SMILES: COc1cccc(-n2c(N)nc3ccccc32)c1
- IC50 [1]: > 500 nM
- Activity [2]: inactive

SMILES: Nc1nc2ccccc2n1-c1cccc2cc[nH]c12
- IC50 [1]: > 500 nM

SMILES: Nc1nc2ccccc2n1-c1ccc2ccccc2c1O
- IC50 [1]: 38 nM
- IC50 [6]: 114 nM
- IC50 [7]: 105 nM
- selectivity ratio [8]: > 1000
- Activity [15]: Non-Toxic

SMILES: Nc1nc2ccccc2n1CCO
- IC50 [1]: > 500 nM

SMILES: Nc1nc2ccccc2n1-c1cccnc1O
- IC50 [1]: > 500 nM

SMILES: COc1ccc2nc3cc(Cl)ccc3c(Nc3cc(CN4CCCC4)c(O)c(CN4CCCC4)c3)c2n1 [PYRONARIDINE]
- IC50 [3]: 7.4 nM
- IC50 [4]: 8.3 nM
- Ratio IC50 [5]: 1.1

SMILES: Nc1nc2ccccc2n1-c1cc(Cl)ccc1O
- IC50 [1]: 162 nM

SMILES: Nc1ccccc1-n1c(O)nc2ccccc21
- IC50 [1]: > 500 nM

SMILES: Nc1nc2ccccc2n1-c1ccc2cccnc2c1O
- IC50 [1]: > 500 nM

SMILES: COc1cccc(-n2c(N)nc3ccccc32)c1O
- IC50 [1]: 55 nM

SMILES: Nc1nc2ccccc2n1-c1ncccc1O
- IC50 [1]: > 500 nM

SMILES: Nc1ncccc1-c1ccccc1O
- IC50 [1]: > 500 nM

SMILES: Cc1ccc(-n2c(N)nc3ccccc32)cc1
- IC50 [1]: > 500 nM
- Activity [2]: inactive

SMILES: Cc1cc(C)c(O)c(-n2c(N)nc3ccccc32)c1
- IC50 [1]: 23 nM
- IC50 [6]: 139 nM
- IC50 [7]: 133 nM
- selectivity ratio [8]: > 1000
- solubility kinetic at 0.5 h [9]: > 100 µg/mL
- half-life at 1 µM [10]: 4 min
- half-life at 1 µM [11]: 173 min
- microsomal CLint at 1 µM [12]: 476 µL/min/mg
- microsomal CLint at 1 µM [13]: 10 µL/min/mg
- solubility kinetic at 0.5 h [14]: 12.5 µg/mL (≈ 49.3 µM)
- Activity [15]: Non-Toxic

SMILES: Nc1nc2ccccc2n1-c1cccc(Cl)c1O
- IC50 [1]: > 500 nM

SMILES: Nc1nc2ccccc2n1[C@H]1CCC[C@@H]1O
- IC50 [1]: > 500 nM

SMILES: Nc1nc2ccccc2n1-c1cnccc1O
- IC50 [1]: > 500 nM

SMILES: Nc1ccccc1-n1c(S)nc2ccccc21
- IC50 [1]: > 500 nM

SMILES: COc1ccc(O)c(-n2c(N)nc3ccccc32)c1
- IC50 [1]: > 500 nM

SMILES: Oc1ccccc1-n1cnc2ccccc21
- IC50 [1]: > 500 nM

SMILES: Nc1nc2ccccc2n1-c1c(O)cccc1F
- IC50 [1]: 321 nM

SMILES: COc1ccc(-n2c(N)nc3ccccc32)c(O)c1
- IC50 [1]: 43 nM
- IC50 [6]: 168 nM
- IC50 [7]: 212 nM
- selectivity ratio [8]: > 1000
- solubility kinetic at 0.5 h [9]: > 100 µg/mL
- half-life at 1 µM [10]: 6 min
- half-life at 1 µM [11]: 124 min
- microsomal CLint at 1 µM [12]: 271 µL/min/mg
- microsomal CLint at 1 µM [13]: 14 µL/min/mg
- solubility kinetic at 0.5 h [14]: 50 µg/mL (≈ 196 µM)
- Activity [15]: Non-Toxic

SMILES: Nc1nc2ccccc2n1[C@H]1CCCC[C@@H]1O
- IC50 [1]: > 500 nM

SMILES: Nc1nc2cccnc2n1-c1ccccc1O
- IC50 [1]: > 500 nM

SMILES: C[C@H]1[C@@H](O)O[C@@H]2O[C@@]3(C)CC[C@H]4[C@H](C)CC[C@@H]1[C@@]24OO3 [ARTENIMOL]
- IC50 [1]: 2 nM
- IC50 [3]: 0.4 nM
- IC50 [4]: 0.6 nM
- Ratio IC50 [5]: 1.3
